In ChEMBL document CHEMBL5344483, “Design and synthesis of novel chloropyridazine hybrids as promising anticancer agents acting by apoptosis induction and PARP-1 inhibition through a molecular hybridization strategy” (RSC Med Chem, 2024):

Assays:
HeLa = test: Anticancer activity against human HeLa cells assessed as growth inhibition at 100 microg/mL by SRB assay relative to control; assay type: functional; conditions: read-out: GI
Procedure, shortened: (§1)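 Cells seeded at 3×10^3 per well and allowed to attach for 24 h. Treated with 100 µg/mL compound for 48 h, triplicate wells, with a 1% v/v DMSO vehicle control. Fixed in 20% TCA, stained with 0.4% SRB, and OD read at 570 nm. Survival fraction is treated OD/control OD.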

FaDu [1] = test: Anticancer activity against human FaDu cells assessed as growth inhibition at 100 microg/mL by SRB assay relative to control; assay type: functional; conditions: read-out: GI; procedure, shortened: as §1
A549 = test: Anticancer activity against human A549 cells assessed as growth inhibition at 100 microg/mL by SRB assay relative to control; assay type: functional; conditions: read-out: GI; procedure, shortened: as §1
HCT-116 = test: Anticancer activity against human HCT-116 cells assessed as growth inhibition at 100 microg/mL by SRB assay relative to control; assay type: functional; conditions: read-out: GI; procedure, shortened: as §1
NCI-H460 = test: Anticancer activity against human NCI-H460 cells assessed as growth inhibition at 100 microg/mL by SRB assay relative to control; assay type: functional; conditions: read-out: GI; procedure, shortened: as §1
SK-BR-3 = test: Anticancer activity against human SK-BR-3 cells assessed as growth inhibition at 100 microg/mL by SRB assay relative to control; assay type: functional; conditions: read-out: GI; procedure, shortened: as §1
HNO 97 cell line [2] = test: Anticancer activity against human HNO97 cells assessed as growth inhibition at 100 microg/mL by SRB assay relative to control; assay type: functional; conditions: read-out: GI; procedure, shortened: as §1
Huh-7 = test: Anticancer activity against human Huh-7 cells assessed as growth inhibition at 100 microg/mL by SRB assay relative to control; assay type: functional; conditions: read-out: GI; procedure, shortened: as §1
MDA-MB-468 [3] = test: Anticancer activity against human MDA-MB-468 cells assessed as growth inhibition at 100 microg/mL by SRB assay relative to control; assay type: functional; conditions: read-out: GI; procedure, shortened: as §1
MCF7 = test: Anticancer activity against human MCF7 cells assessed as growth inhibition at 100 microg/mL by SRB assay relative to control; assay type: functional; conditions: read-out: GI; procedure, shortened: as §1
HNO 97 cell line [4] = test: Cytotoxicity against human HNO97 cells by SRB assay; assay type: functional, cell-based
Procedure, shortened: (§2)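 Cells seeded at 3×10^3 per well and allowed to attach for 24 h. Exposed to […], 12.5, 25 and 50 µg/mL for 48 h, triplicate wells per concentration, with a 1% v/v DMSO vehicle. Fixed in 20% TCA, stained with 0.4% SRB, and OD read at 570 nm. IC50 from sigmoidal dose-response fit of survival fraction (treated/control OD).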

MDA-MB-468 [5] = test: Cytotoxicity against human MDA-MB-468 cells by SRB assay; assay type: functional, cell-based; procedure, shortened: as §2
[6] = Cytotoxicity against human HSF (VGS) cells assessed as growth inhibition at 100 microg/mL by SRB assay relative to control; assay type: toxicity, cell-based; conditions: at 100 µg/mL, read-out: GI
A-375 = test: Anticancer activity against human A-375 cells assessed as growth inhibition at 100 microg/mL by SRB assay relative to control; assay type: functional; conditions: read-out: GI; procedure, shortened: as §1
FaDu [7] = test: Cytotoxicity against human FaDu cells by SRB assay; assay type: functional, cell-based; procedure, shortened: as §2

O=C(/C=C/c1ccc(Oc2ccc(Cl)nn2)cc1)c1ccc(OCc2ccc(F)c(Cl)c2)cc1
inhibition of growth at 100 µg/mL (HeLa): 36.2% | inhibition of growth at 100 µg/mL (FaDu [1]): 61.8% | inhibition of growth at 100 µg/mL (A549): 69.2% | inhibition of growth at 100 µg/mL (HCT-116): 55% | inhibition of growth at 100 µg/mL (NCI-H460): 54.6% | inhibition of growth at 100 µg/mL (SK-BR-3): 49.8% | inhibition of growth at 100 µg/mL (HNO 97 cell line [2]): 75.6% | inhibition of growth at 100 µg/mL (Huh-7): 61.9% | inhibition of growth at 100 µg/mL (MDA-MB-468 [3]): 78.2% | inhibition of growth at 100 µg/mL (MCF7): 47.2% | IC50 (HNO 97 cell line [4]): 30.3 µM | IC50 (MDA-MB-468 [5]): 36.3 µM | inhibition at 100 microg/mL [6]: 54% | inhibition of growth at 100 µg/mL (A-375): 39%

O=C(/C=C/c1ccc(Oc2ccc(Cl)nn2)cc1)c1ccc(OCc2ccccc2)cc1
inhibition of growth at 100 µg/mL (HeLa): 68.2% | inhibition of growth at 100 µg/mL (FaDu [1]): 85.4% | inhibition of growth at 100 µg/mL (A549): 77.1% | inhibition of growth at 100 µg/mL (HCT-116): 61.4% | IC50 (FaDu [7]): 79 µM | inhibition of growth at 100 µg/mL (NCI-H460): 46.9% | inhibition of growth at 100 µg/mL (SK-BR-3): 73.2% | inhibition of growth at 100 µg/mL (HNO 97 cell line [2]): 85.5% | inhibition of growth at 100 µg/mL (Huh-7): 73.9% | inhibition of growth at 100 µg/mL (MDA-MB-468 [3]): 89.8% | inhibition of growth at 100 µg/mL (MCF7): 71.7% | IC50 (HNO 97 cell line [4]): 74.5 µM | IC50 (MDA-MB-468 [5]): 54.2 µM | inhibition at 100 microg/mL [6]: 67.8% | inhibition of growth at 100 µg/mL (A-375): 67.2%

COc1ccc(C(=O)/C=C/c2ccc(Oc3ccc(Cl)nn3)cc2)cc1
inhibition of growth at 100 µg/mL (HeLa): 58.4% | inhibition of growth at 100 µg/mL (FaDu [1]): 68.2% | inhibition of growth at 100 µg/mL (A549): 77% | inhibition of growth at 100 µg/mL (HCT-116): 62.7% | inhibition of growth at 100 µg/mL (NCI-H460): 63.1% | inhibition of growth at 100 µg/mL (SK-BR-3): 66.7% | inhibition of growth at 100 µg/mL (HNO 97 cell line [2]): 69.1% | inhibition of growth at 100 µg/mL (Huh-7): 71.4% | inhibition of growth at 100 µg/mL (MDA-MB-468 [3]): 85.6% | inhibition of growth at 100 µg/mL (MCF7): 62.1% | IC50 (HNO 97 cell line [4]): 54.5 µM | IC50 (MDA-MB-468 [5]): 112 µM | inhibition at 100 microg/mL [6]: 53.5% | inhibition of growth at 100 µg/mL (A-375): 52.6%

COc1ccc(COc2ccc(C(=O)/C=C/c3ccc(Oc4ccc(Cl)nn4)cc3)cc2)cc1
inhibition of growth at 100 µg/mL (HeLa): 40.4% | inhibition of growth at 100 µg/mL (FaDu [1]): 75.5% | inhibition of growth at 100 µg/mL (A549): 72% | inhibition of growth at 100 µg/mL (HCT-116): 44% | IC50 (FaDu [7]): 95.2 µM | inhibition of growth at 100 µg/mL (NCI-H460): 44.8% | inhibition of growth at 100 µg/mL (SK-BR-3): 60.8% | inhibition of growth at 100 µg/mL (HNO 97 cell line [2]): 82.4% | inhibition of growth at 100 µg/mL (Huh-7): 69.3% | inhibition of growth at 100 µg/mL (MDA-MB-468 [3]): 88.4% | inhibition of growth at 100 µg/mL (MCF7): 60.6% | IC50 (HNO 97 cell line [4]): 40.2 µM | IC50 (MDA-MB-468 [5]): 93 µM | inhibition at 100 microg/mL [6]: 53.5% | inhibition of growth at 100 µg/mL (A-375): 59.3%

O=C(/C=C/c1ccc(Oc2ccc(Cl)nn2)cc1)c1ccc(OCc2ccc(OC(F)(F)F)cc2)cc1
inhibition of growth at 100 µg/mL (HeLa): 40.5% | inhibition of growth at 100 µg/mL (FaDu [1]): 84.9% | inhibition of growth at 100 µg/mL (A549): 57.8% | inhibition of growth at 100 µg/mL (HCT-116): 39.6% | IC50 (FaDu [7]): 83.5 µM | inhibition of growth at 100 µg/mL (NCI-H460): 49.7% | inhibition of growth at 100 µg/mL (SK-BR-3): 67.4% | inhibition of growth at 100 µg/mL (HNO 97 cell line [2]): 81% | inhibition of growth at 100 µg/mL (Huh-7): 66.3% | inhibition of growth at 100 µg/mL (MDA-MB-468 [3]): 80.3% | inhibition of growth at 100 µg/mL (MCF7): 53.6% | IC50 (HNO 97 cell line [4]): 20.3 µM | IC50 (MDA-MB-468 [5]): 68.3 µM | inhibition at 100 microg/mL [6]: 49.4% | inhibition of growth at 100 µg/mL (A-375): 53%

O=C(/C=C/c1ccc(Oc2ccc(Cl)nn2)cc1)c1ccc([N+](=O)[O-])cc1
inhibition of growth at 100 µg/mL (HeLa): 63.9% | inhibition of growth at 100 µg/mL (FaDu [1]): 82.7% | inhibition of growth at 100 µg/mL (A549): 75.1% | inhibition of growth at 100 µg/mL (HCT-116): 55.1% | IC50 (FaDu [7]): 60.2 µM | inhibition of growth at 100 µg/mL (NCI-H460): 64.2% | inhibition of growth at 100 µg/mL (SK-BR-3): 74.8% | inhibition of growth at 100 µg/mL (HNO 97 cell line [2]): 88.6% | inhibition of growth at 100 µg/mL (Huh-7): 72.1% | inhibition of growth at 100 µg/mL (MDA-MB-468 [3]): 91.9% | inhibition of growth at 100 µg/mL (MCF7): 72.9% | IC50 (HNO 97 cell line [4]): 28.8 µM | IC50 (MDA-MB-468 [5]): 36.7 µM | inhibition at 100 microg/mL [6]: 65.6% | inhibition of growth at 100 µg/mL (A-375): 62.2%

O=C1NC(=O)/C(=C\c2ccc(Oc3ccc(Cl)nn3)cc2)S1
inhibition of growth at 100 µg/mL (HeLa): 15.3% | inhibition of growth at 100 µg/mL (FaDu [1]): 65.2% | inhibition of growth at 100 µg/mL (A549): 57.8% | inhibition of growth at 100 µg/mL (HCT-116): 55.8% | inhibition of growth at 100 µg/mL (NCI-H460): 23.8% | inhibition of growth at 100 µg/mL (SK-BR-3): 63.8% | inhibition of growth at 100 µg/mL (HNO 97 cell line [2]): 40.3% | inhibition of growth at 100 µg/mL (Huh-7): 52.9% | inhibition of growth at 100 µg/mL (MDA-MB-468 [3]): 73% | inhibition of growth at 100 µg/mL (MCF7): 49.9% | IC50 (MDA-MB-468 [5]): 108 µM | inhibition at 100 microg/mL [6]: 56.9% | inhibition of growth at 100 µg/mL (A-375): 34.2%
